Test results from PubChem BioAssay AID624466 (The Scripps Research Institute Molecular Screening Center, 2012).
The campaign covered roughly 360,000 compounds. About 5,400 (1.5%) were called active.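 Rule for the calls: active = inhibition above a per-plate cutoff, the mean inhibition of test compounds on that plate plus 3 SD (cut at about 49% in these data); inactive = the rest.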 What follows is part of a selection rich in actives, with near analogues and random picks from the rest.

Target: Trace amine-associated receptor 1 (Homo sapiens) (UniProt Q96RJ0)
Sequence (Q96RJ0 whole entry, looked up): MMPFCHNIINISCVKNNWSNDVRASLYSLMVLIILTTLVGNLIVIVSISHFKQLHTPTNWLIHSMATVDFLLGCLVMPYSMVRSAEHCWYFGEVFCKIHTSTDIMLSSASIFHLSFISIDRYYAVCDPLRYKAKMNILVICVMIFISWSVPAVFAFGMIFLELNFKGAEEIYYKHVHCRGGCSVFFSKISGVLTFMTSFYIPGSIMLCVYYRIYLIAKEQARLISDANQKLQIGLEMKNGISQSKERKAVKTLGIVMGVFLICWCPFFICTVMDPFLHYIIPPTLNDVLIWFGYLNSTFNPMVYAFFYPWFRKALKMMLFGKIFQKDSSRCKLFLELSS
Assay: human TAAR1 antagonists, primary screen, Fluo-8 calcium fluorescence, CHO RD-HGA16 cells (AID 624466);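 note: 0% = DMSO plus EC80 beta-PEA response and 100% = DMSO alone without agonist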
Settings: CHO RD-HGA16 TAAR1, Fluo-8 calcium fluorescence, antagonist; at 3 µM; stronger effect = higher value
Summary of the method: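 Assay system: CHO-derived RD-HGA16 cells stably expressing human TAAR1 plus Gα16. Timing: 140 s kinetic read after compound, 140 s after agonist. Technique: kinetic Fluo-8 calcium fluorescence measurement. Measure: % inhibition of agonist calcium response.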

inhibition, active:
CCN(CC)CCCC(C)n1c2nc(=O)[nH]c(=O)c-2nc2cc(Cl)ccc21 (configuration not stated) 72%
COc1ccc(/C=C/C(=O)Nc2ccc(C34CC5CC(CC(O)(C5)C3)C4)cc2)cc1OC 71.5%
O=C1NC[C@@H](c2ccccc2)OC(=O)[C@H](Cc2ccc(F)cc2)CC/C=C/C[C@H]1CC(=O)N(CCO)Cc1ccccc1 74%
O=C(NCCN1C(=O)S/C(=C\c2cccnc2)C1=O)c1ccc(S(=O)(=O)N2CCCC2)cc1 49.1%
CC(C)(CCl)C(=O)Nc1ccc(Sc2ccc(F)cc2)cc1 57.9%
CCN(CC)c1ccc2oc(=O)c(C)nc2c1 49.8%
NC(=O)C1=C[C@H](c2csc3ccccc23)C[C@H](OCc2ccc(CO)cc2)O1 49.7%
O=C(COC(=O)Cc1ccccc1F)NCCc1ccccc1 72.9%
O=C(Nc1ccccc1-c1nnn(CC(=O)N2CCN(c3ccccc3)CC2)n1)c1cccs1 62%
COC(=O)c1cc(NC(=O)c2cc(C(C)(C)C)nn2Cc2cccc(C)c2)ccc1N1CCOCC1 50.4%
COc1ccc(Sc2ccc(NC(=O)c3cccc(Cl)c3)cc2C#N)cc1 48.8%
CCOC(=O)C1C(c2ccc(OC)c(OC)c2)c2c([nH][nH]c2=O)CC1(C)O (configuration not stated) 56.8%
COc1ccc(C(C(=O)NCc2ccccc2)N(Cc2cccs2)C(=O)c2cnccn2)cc1 (configuration not stated) 53.3%
COc1ccc(C(=O)NNC(=S)NC(=O)c2ccccc2)cc1 66.3%
CCOc1ccc(NC(=O)N2CC=C(n3c(=O)[nH]c4ccccc43)CC2)cc1 62%
COc1ccc(CC(=O)Nc2c(C(N)=O)oc3ccccc23)cc1 62.3%

inhibition, inactive:
COC(=O)c1ccc(Oc2nc(Nc3ccc(F)cc3)nc(N3CCCC3)n2)cc1 -16.1%
CCCCCCCCN1C(=O)[C@@H](CC(=O)N2CCN(C(=O)OCC)CC2)C[C@@]2(C(=O)OC)C1=C[C@H](C1CCCC1)O[C@@H]2C -10.4%
COC(=O)C[C@@H]1C=C[C@@H](NC(=O)c2ccc3c(c2)OCO3)[C@@H](CO)O1 8.18%
C[C@@H]1CC2=C(C(=O)OC(C)(C)O2)[C@@H](C2CC2)O1 -2.56%
COc1ccc(OC)c(CNC(=O)Cn2nc(C)c3c(C)n(-c4ccc(C)cc4)nc3c2=O)c1 -15.7%
Cc1ccccc1C(=O)N[C@H](C(=O)N1CCC[C@H]1C(=O)NCc1ccccc1)C(C)C 14.4%
Nc1c(C(=O)Nc2ccc3c(c2)OCCO3)nnn1Cc1ccccc1 10.6%
CC(c1ccccc1)n1c(NCCCn2ccnc2)nc2c1c(=O)[nH]c(=O)n2C (configuration not stated) 10.8%
O=C(NCc1ccccc1)[C@H]1CCCN1C(=O)[C@H]1CCCN1C(=O)c1cc(F)cc(F)c1 -9.09%
COC(=O)c1c(-c2ccc(OC)cc2)c2c(c3c4ccccc4n(S(=O)(=O)c4ccc(C)cc4)c13)C(=O)N(C)C2 -15.3%
CC(NCC(=O)Nc1cc(Cl)cc(Cl)c1)c1ccccc1 (configuration not stated) 3.33%
CC(=O)Nc1ccc(NC(=O)C2CCCN(S(=O)(=O)c3ccc(Cl)cc3)C2)cc1 (configuration not stated) 9.58%
O=C(Nc1ccc(Cl)cc1)c1cccc(OC(=S)N2CCOCC2)c1 -20.4%
COC(=O)[C@@]1(Cc2ccc(F)cc2)[C@H]2c3cc(C(=O)N4CCCC4)n(Cc4ccc(OC(F)(F)F)cc4)c3C[C@H]2CN1C(=O)c1ccccc1 -23%
CCCCCn1nnnc1-c1nc2cc3ccccc3cc2[nH]c1=O 21.1%
CCC(C)(C)NC(=O)c1cc([N+](=O)[O-])ccc1N1CCCCC1 -10.4%
CCn1ccnc1CN(C)C(=O)c1ccc2nc(Cc3ccc(OC)cc3)oc2c1 9.63%
Cc1ccc(CNC(=O)CCS(=O)(=O)c2ccc3c(c2)CC(C)N3C(=O)C2CC2)o1 (configuration not stated) -23.9%
COC(=O)[C@]12C[C@H](CC(=O)NCc3cccc(C(F)(F)F)c3)C(=O)N(Cc3ccc4c(c3)OCO4)C1=C[C@H](COCc1ccccc1)O[C@@H]2C -19.1%
CCOC(=O)c1cc(-c2ccc(Cl)s2)nc2c1c(C)nn2C 1.4%
CC(C)C[C@@H]1COc2cc(N3CCC[C@@H]3CO)ccc2S(=O)(=O)N1 -24.6%
C/C(=N/Nc1ccc(Cl)cc1)c1cnnc(-c2ccccc2)n1 8.2%
COCCNC(=O)c1cc2c(Br)ccc(Br)c2nc1N -4.31%
CC(=O)N1CCN(Cc2cc(=O)oc3cc(C)ccc23)CC1 -3.73%
Cc1ccc(S(=O)(=O)N2[C@@H](Cc3ccccc3)CO[C@H]2CC(=O)OCc2ccccc2)cc1 22.8%
Cc1ccc(/C=N/NC(=O)C2=NNC(c3ccccc3)(c3ccccc3)C2)c(O)c1 0.27%
Cc1cc(/C=N/NC(N)=O)c(C)n1C1CCCCC1 -23.7%
CC1CCCCN1C(=S)NCc1ccccc1 (configuration not stated) -12.2%
CN1C(=O)C(Br)(Br)CC1c1cccnc1 (configuration not stated) -9.8%
O=C1NC[C@H](CCCCN2C[C@H](Cc3ccc(O)cc3)N(CCc3ccccc3)C(=O)C2=O)N(CCc2ccccc2)C1=O 5.71%
Cc1nc2nc(SCC(=O)c3ccccc3)[nH]c2cc1Br -5.84%
O=C(O)c1ccc(-n2cccc2)cc1O 6.36%
O=C(NCc1ccccc1)[C@H]1CCCN1C(=O)[C@H]1CCCN1C(=O)N1CCOCC1 15.4%
CCOC(=O)[C@]12CCCC=C1N(Cc1ccc3c(c1)OCO3)C(=O)[C@H](CC(=O)NCc1cccs1)C2 -12.1%
COC(=O)[C@]12CCCCC=C1N(Cc1ccc3c(c1)OCO3)C(=O)[C@H](CC(=O)N1CCOCC1)C2 2.33%
CCOC(=O)[C@]12CCCC=C1N(Cc1cccc3ccccc13)C(=O)[C@H](CC(=O)NCC13CC4CC(CC(C4)C1)C3)C2 -11.8%
CN(c1ccccc1)S(=O)(=O)c1ccc(Cl)c(C(=O)OCC(N)=O)c1 -0.08%
COc1ccccc1OCCNC(=O)C(CCSC)NC(=O)COc1ccccc1 (configuration not stated) -26.3%
CC(C)(C)c1ccc(NC(=O)COC(=O)CCc2nc3ccccc3c(=O)[nH]2)cc1 6.51%
Cc1ccc(-c2nc3c(C)cc(Br)cn3c2Cc2ccccc2)cc1 -21.5%
Cc1ccc2nc(-c3ccc(NC(=O)c4cccnc4)cc3)oc2c1 45.9%
COC(=O)[C@]12C[C@H](CC(=O)NCc3ccc(OC)c(OC)c3)C(=O)N(Cc3ccccc3)C1=C[C@H](C(C)C)O[C@@H]2C1CC1 -4.52%
O=C(NCc1ccc2c(c1)OCO2)c1sccc1Br -7.07%
CCOC(=O)c1c(N)c(C#N)nn1-c1ccccc1C(=O)OC 5.89%
O=C(O)Cn1cnc2c(NCc3ccccc3)ncnc21 -23.5%
Cc1cccc(-c2nc3ccc(C(=O)NCCN4CCN(C)CC4)cc3nc2-c2cccc(C)c2)c1 -13.7%
C/C(N)=C(/C#N)C(=O)COC(=O)c1cc(-c2ccc(C)cc2)nc2ccccc12 -4.69%
Cc1ccc(C)c(N2CCN(C(=O)CCCn3c(=O)c4cccn4c4cccnc43)CC2)c1 26%
CCOc1ccc(C(=O)Nc2ccc(CN3CCOCC3)cc2)cc1Cl 3.95%
CCc1c(-c2ccc(F)cc2)ncn1Cc1cccc(-c2ccccc2)c1 34.5%
Cc1ccnc(N2C(=O)c3ccccc3C2Nc2ccc3c(c2)OCCO3)c1 (configuration not stated) -4.03%
O=C(NCc1ccc(F)cc1F)[C@@H]1CCCN1C(=O)[C@@H]1CCCN1C(=O)c1cccc(Cl)c1 -26.2%
O=C1C(=O)N(CCCN2CCOCC2)C(c2ccc([N+](=O)[O-])cc2)/C1=C(\O)c1ccc2c(c1)OCCO2 (configuration not stated) 6.85%
CC(=O)N(C)c1ccc(NC(=O)Nc2cccc3ccccc23)cc1 -1.56%
O=C(CCl)Nc1ccc(Sc2ccc(NC(=O)CCl)cc2)cc1 21.9%
COCCNC(=O)CCCN1C(=O)c2ccccc2Sc2ncccc21 -9.71%
Nc1[nH]c(C(=O)c2ccccc2)c(-c2ccc(Cl)cc2Cl)c1C(=O)c1ccccc1 -37.8%
CCCCCn1nnnc1C1c2ccccc2C(=O)N1Cc1ccco1 (configuration not stated) -12.2%
CCCC(C)NC(=O)C1CCN(C(=O)C2CC(=O)N(c3ccc(C)cc3)C2)CC1 (configuration not stated) 3.73%
Cc1ccccc1S(=O)(=O)N1[C@@H](c2cccc(Cl)c2)C(C(=O)OC(C)(C)C)=CC[C@H]1c1ccc(Cl)cc1 -16.6%
CCCNC(=S)N1CCCC(c2nc3ccccc3[nH]2)C1 (configuration not stated) 1.96%
O=S1(=O)c2ccc(Br)cc2-n2nncc2CN1Cc1cccc(Cl)c1 3.33%
CCCNC(=O)c1cc2c(c(-c3cccc(-c4ccc(C#N)cc4)c3)n1)[C@@H](CCO)N(C(=O)CC)C2 -3.02%
O=C(NCCCc1ccccc1)C1CCC(=O)N(CCc2ccc(Cl)cc2)C1 (configuration not stated) 2.14%
CCOc1cc(NC(=S)NCc2ccco2)c(OCC)cc1NC(=O)c1ccco1 9.19%
O=C(N[C@@H](Cc1ccccc1)C(=O)OCc1ccccc1)c1nc[nH]c1C(=O)N[C@@H](Cc1ccccc1)C(=O)OCc1ccccc1 15.8%
Cc1ccc2nc(SCC(=O)Nc3cccc4ccccc34)nc(=O)n2c1 -20.9%
CN(c1ccccc1)S(=O)(=O)c1cc(C(=O)N2CCN(c3ncccn3)CC2)ccc1Cl 42.5%
C/C(=N/Nc1nc(-c2ccccc2)c(CC(=O)O)s1)c1ccccc1 24.8%
Cc1ccc(CNC(=O)c2cccnc2Cl)cc1 0.77%
O=C1CCC/C=C/C[C@@H](CC(=O)N(CCO)Cc2ccccc2)C(=O)NC[C@H](c2ccccc2)O1 -5.27%
